Experimental data from ChEMBL document CHEMBL5360580 (Eur J Med Chem, 2023).
The source made the active and inactive calls. The calls are words filed in the database; no cut-off is given here.

Legend:
SARS-CoV-2 [1] = experiment: Antiviral activity against SARS-CoV-2 infected in African green monkey Vero E6 cells assessed as inhibition of viral replication at 1 uM incubated for 24 hrs by IFA assay relative to control; assay type: functional; settings: Severe acute respiratory syndrome coronavirus 2, Vero C1008
SARS-CoV-2 [2] = experiment: Antiviral activity against SARS-CoV-2 infected in African green monkey Vero E6 cells assessed as inhibition of viral replication incubated for 24 hrs by IFA assay; assay type: functional, organism-based; settings: Severe acute respiratory syndrome coronavirus 2, Vero C1008, 24 h
Vero C1008 [3] = experiment: Cytotoxicity against African green monkey Vero E6 cells assessed as reduction in cell viability measured after 48 hrs by CCK-8 assay; assay type: toxicity, cell-based; settings: chlorocebus sabaeus, vero c1008, 48 h
[4] = Selectivity index, ratio of CC50 for cytotoxicity against African green monkey Vero E6 to EC50 for antiviral activity against SARS-CoV-2 infected in African green monkey Vero E6 cells; assay type: toxicity, cell-based, Vero C1008; settings: read-out: Ratio CC50/EC50
[5] = Prodrug conversion in ICR mouse plasma assessed as half life of compound 5-chloro-4-fluoro-2-hydroxy-N-(4-(trifluoromethoxy)phenyl)benzamide at 30 mg/kg, po and 2.5 mg/kg, iv measured upto 24 hrs by LC-MS/MS analysis; assay type: ADME, organism-based; settings: in vivo
Outline: (§1)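 Prodrugs were given to fasted ICR (CD-1) mice (N = 3) in DMSO/0.5% HMPC (5/95), at 30 mg/kg po or 2.5 mg/kg iv. Serum from femoral-vein blood taken 0.25–24 h was analysed by LC-MS/MS for the released parent compound, with mole correction applied to the parameters.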

[6] = Prodrug conversion in ICR mouse plasma assessed as Cmax of compound 5-chloro-4-fluoro-2-hydroxy-N-(4-(trifluoromethoxy)phenyl)benzamide at 30 mg/kg, po and 2.5 mg/kg, iv measured upto 24 hrs by LC-MS/MS analysis; assay type: ADME, organism-based; parameters: time < 24 hrs, dose 30 mg/kg, route po; settings: in vivo; outline: as §1
[7] = Prodrug conversion in ICR mouse plasma assessed as AUClast of compound 5-chloro-4-fluoro-2-hydroxy-N-(4-(trifluoromethoxy)phenyl)benzamide at 30 mg/kg, po and 2.5 mg/kg, iv measured upto 24 hrs by LC-MS/MS analysis; assay type: ADME, organism-based; parameters: dose 30 mg/kg, time < 24 hrs, route po; settings: in vivo; outline: as §1
[8] = Prodrug conversion in ICR mouse plasma assessed as Observed AUC (0 to infinity) of compound 5-chloro-4-fluoro-2-hydroxy-N-(4-(trifluoromethoxy)phenyl)benzamide at 30 mg/kg, po and 2.5 mg/kg, iv measured upto 24 hrs by LC-MS/MS analysis; assay type: ADME, organism-based; parameters: time < 24 hrs, dose 30 mg/kg, route po; settings: in vivo; outline: as §1
[9] = Prodrug conversion in ICR mouse plasma assessed as Observed MRT (0 to infinity) of compound 5-chloro-4-fluoro-2-hydroxy-N-(4-(trifluoromethoxy)phenyl)benzamide at 30 mg/kg, po and 2.5 mg/kg, iv measured upto 24 hrs by LC-MS/MS analysis; assay type: ADME, organism-based; settings: in vivo; outline: as §1
[10] = Prodrug conversion in ICR mouse plasma assessed as oral bioavailability of compound 5-chloro-4-fluoro-2-hydroxy-N-(4-(trifluoromethoxy)phenyl)benzamide at 30 mg/kg measured upto 24 hrs by LC-MS/MS analysis; assay type: ADME, organism-based; settings: in vivo; outline: as §1
[11] = Aqueous solubility of compound at 0.5 mg/mL in presence of acetonitrile by HPLC analysis; assay type: physicochemical; settings: buffer
Outline: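 Compound was suspended in water, vortexed vigorously and filtered through a 0.22 μm membrane. The filtrate was diluted 2-fold with 80% acetonitrile and analysed by reversed-phase amide HPLC. Concentration was read against a standard curve prepared from a 0.5 mg/mL solution in 80% acetonitrile. Single determination.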

[12] = Half life in ICR mouse at 30 mg/kg, po measured upto 24 hrs by LC-MS/MS analysis; assay type: ADME, organism-based; settings: in vivo
Outline: (§2)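 Male-unspecified ICR (CD-1) mice, N = 3 per group, were fasted 12 h. Compound in DMSO/0.5% HMPC (5/95, v/v) was given orally at 30 mg/kg or intravenously at 2.5 mg/kg. Femoral-vein blood was drawn at 0.25, 0.5, 1, 2, 4, 8 and 24 h, and serum analyte levels were measured by LC-MS/MS.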

[13] = Cmax in ICR mouse at 30 mg/kg, po measured upto 24 hrs by LC-MS/MS analysis; assay type: ADME, organism-based; parameters: dose 30 mg/kg, time < 24 hrs, route po; settings: in vivo; outline: as §2
[14] = AUClast in ICR mouse at 30 mg/kg, po measured upto 24 hrs by LC-MS/MS analysis; assay type: ADME, organism-based; parameters: dose 30 mg/kg, time < 24 hrs, route po; settings: in vivo; outline: as §2
[15] = Observed AUC (0 to infinity) in ICR mouse at 30 mg/kg, po measured upto 24 hrs by LC-MS/MS analysis; assay type: ADME, organism-based; parameters: dose 30 mg/kg, time < 24 hrs, route po; settings: in vivo; outline: as §2
[16] = Observed MRT (0 to infinity) in ICR mouse at 30 mg/kg, po measured upto 24 hrs by LC-MS/MS analysis; assay type: ADME, organism-based; settings: in vivo; outline: as §2
[17] = Subacute toxicity in ICR mouse assessed as mortality at 50 to 200 mg/kg, po qd administered for 10 days; assay type: organism-based; settings: in vivo, 240 h, dose 50-200 mg/kg, time 10 day
Outline: (§3)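 Male ICR mice (18–20 g), ten per group, received oral doses once daily for ten days, with a control group alongside. Body weight, food intake and behaviour were observed daily. Animals were fasted before dissection, and heart, liver, spleen, lung, kidney and administration site were collected for organ weight and histology.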

[18] = Subacute toxicity in ICR mouse assessed as change in body weight at 50 to 200 mg/kg, po qd administered for 10 days; assay type: organism-based; settings: in vivo, 240 h, dose 50-200 mg/kg, time 10 day; outline: as §3
[19] = Subacute toxicity in ICR mouse assessed as change in organ weight at 50 to 200 mg/kg, po qd administered for 10 days; assay type: organism-based; settings: in vivo, 240 h, dose 50-200 mg/kg, time 10 day; outline: as §3
[20] = Subacute toxicity in ICR mouse assessed as change in heart histology at 50 to 200 mg/kg, po qd administered for 10 days; assay type: organism-based; settings: in vivo, 240 h, dose 50-200 mg/kg, time 10 day; outline: as §3
[21] = Subacute toxicity in ICR mouse assessed as change in liver histology at 50 to 200 mg/kg, po qd administered for 10 days; assay type: organism-based; settings: in vivo, 240 h, dose 50-200 mg/kg, time 10 day; outline: as §3
[22] = Subacute toxicity in ICR mouse assessed as change in spleen histology at 50 to 200 mg/kg, po qd administered for 10 days; assay type: organism-based; settings: in vivo, 240 h, dose 50-200 mg/kg, time 10 day; outline: as §3
[23] = Subacute toxicity in ICR mouse assessed as change in lung histology at 50 to 200 mg/kg, po qd administered for 10 days; assay type: organism-based; settings: in vivo, 240 h, dose 50-200 mg/kg, time 10 day; outline: as §3
[24] = Subacute toxicity in ICR mouse assessed as change in kidney histology at 50 to 200 mg/kg, po qd administered for 10 days; assay type: organism-based; settings: in vivo, 240 h, dose 50-200 mg/kg, time 10 day; outline: as §3
[25] = Half life in ICR mouse at 2.5 mg/kg, iv measured upto 24 hrs by LC-MS/MS analysis; assay type: ADME, organism-based; settings: in vivo; outline: as §2
[26] = AUClast in ICR mouse at 2.5 mg/kg, iv measured upto 24 hrs by LC-MS/MS analysis; assay type: ADME, organism-based; parameters: dose 2.5 mg/kg, time < 24 hrs, route iv; settings: in vivo; outline: as §2
[27] = Observed AUC (0 to infinity) in ICR mouse at 2.5 mg/kg, iv measured upto 24 hrs by LC-MS/MS analysis; assay type: ADME, organism-based; parameters: dose 2.5 mg/kg, time < 24 hrs, route iv; settings: in vivo; outline: as §2
[28] = Observed MRT (0 to infinity) in ICR mouse at 2.5 mg/kg, iv measured upto 24 hrs by LC-MS/MS analysis; assay type: ADME, organism-based; settings: in vivo; outline: as §2
[29] = Oral bioavailability in ICR mouse at 30 mg/kg measured upto 24 hrs by LC-MS/MS analysis; assay type: ADME, organism-based; settings: in vivo; outline: as §2
Vero C1008 [30] = experiment: Downregulation of SKP2 level in African green monkey Vero E6 cells at 0.3 to 10 uM measured after 16 hrs by Western blotting analysis; assay type: functional, cell-based; settings: Chlorocebus sabaeus, dose 0.3-10 µM
Outline: (§4)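 Vero-E6 cells in DMEM with 10% FBS were cultured overnight at 37 °C, 5% CO2, then treated with a concentration series for 16 h. Lysates were made in RIPA on ice and equalised for protein by BCA. Blots were probed for SKP2 or Beclin-1 plus β-actin and detected by ECL. The band-intensity ratio to β-actin was normalised to DMSO control.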

Vero C1008 [31] = experiment: Downregulation of BECN1 level in African green monkey Vero E6 cells at 10 uM measured after 16 hrs by Western blotting analysis; assay type: functional, cell-based; settings: Chlorocebus sabaeus; outline: as §4
Vero C1008 [32] = experiment: Downregulation of BECN1 level in African green monkey Vero E6 cells at 1 to 3 uM measured after 16 hrs by Western blotting analysis; assay type: functional, cell-based; settings: Chlorocebus sabaeus, dose 1-3 µM; outline: as §4
[33] = Cmax in ICR mouse at 2.5 mg/kg, iv measured upto 24 hrs by LC-MS/MS analysis; assay type: ADME, organism-based; parameters: dose 2.5 mg/kg, time < 24 hrs, route iv; settings: in vivo; outline: as §2

## Oc1ccc(Cl)cc1-c1nnc(-c2ccc(C(F)(F)F)cc2)o1
SARS-CoV-2 [1]
  inhibition at 1 µM: < 10%

## O=C(Nc1ccc(C(F)(F)F)c(Cl)c1)c1cc(Cl)c(F)cc1O
SARS-CoV-2 [1]
  inhibition at 1 µM: 95%
SARS-CoV-2 [2]
  EC50: 2.67 µM
Vero C1008 [3]
  CC50: 4.52 µM
[4]
  selectivity ratio: 1.69

## CC(=O)Oc1cc(F)c(Cl)cc1C(=O)Nc1ccc(OC(F)(F)F)cc1
[5]
  t1/2: 3.57 h
[6]
  Cmax: 4771 ng/mL
[7]
  AUClast: 16458 ng·h/mL
[8]
  AUC: 16726 ng·h/mL
[9]
  MRT: 6.03 h
[10]
  F: 37.61%
[11]
  solubility: 0.71 µg/mL

## O=C(Nc1ccc(C(F)(F)F)cc1)c1cc(F)ccc1O
SARS-CoV-2 [1]
  inhibition at 1 µM: 92%
SARS-CoV-2 [2]
  EC50: 1.64 µM
Vero C1008 [3]
  CC50: 1.61 µM
[4]
  selectivity ratio: 0.98

## CS(=O)(=O)Nc1ccc(NC(=O)c2cc(Cl)ccc2O)c(Cl)c1
SARS-CoV-2 [1]
  inhibition at 1 µM: < 10%

## O=C(Nc1ccc(OC(F)(F)F)cc1)c1cc(Cl)c(F)cc1O
SARS-CoV-2 [1]
  inhibition at 1 µM: 91%
SARS-CoV-2 [2]
  EC50: 1 µM
Vero C1008 [3]
  CC50: 4.73 µM
[4]
  selectivity ratio: 4.73
[12]
  t1/2: 3.33 h
[13]
  Cmax: 2376 ng/mL
[14]
  AUClast: 5547 ng·h/mL
[15]
  AUC: 5579 ng·h/mL
[16]
  MRT: 4.41 h
[17]
  Activity: Non-Toxic
[18]
  Activity: Non-Toxic
[19]
  Activity: Non-Toxic
[20]
  Activity: Non-Toxic
[21]
  Activity: Non-Toxic
[22]
  Activity: Non-Toxic
[23]
  Activity: Non-Toxic
[24]
  Activity: Non-Toxic
[25]; iv, 2.5 mg/kg, 24 h
  t1/2: 4.6 h
[26]; 24 h
  AUClast: 3646 ng·h/mL
[27]; 24 h
  AUC: 3678 ng·h/mL
[28]; iv, 2.5 mg/kg, 24 h
  MRT: 1.94 h
[29]
  bioavailability: 12.7%
[11]
  solubility: 0.1 µg/mL
Vero C1008 [30]
  Activity: Active
Vero C1008 [31]
  Activity: Active
Vero C1008 [32]
  Activity: Active

## N#Cc1ccc(Cl)cc1C(=O)Nc1ccc(C(F)(F)F)cc1
SARS-CoV-2 [1]
  inhibition at 1 µM: < 10%

## O=C(Nc1ccc(C(F)(F)F)cc1Cl)c1cc(Cl)ccc1O
SARS-CoV-2 [1]
  inhibition at 1 µM: 79%

## O=C(Nc1ccc(SC(F)(F)F)cc1)c1cc(Cl)c(F)cc1O
SARS-CoV-2 [1]
  inhibition at 1 µM: 87%
SARS-CoV-2 [2]
  EC50: 1.61 µM
Vero C1008 [3]
  CC50: 2.63 µM
[4]
  selectivity ratio: 1.63

## O=S(=O)(Nc1ccc(C(F)(F)F)cc1)c1cc(Cl)ccc1O
SARS-CoV-2 [1]
  inhibition at 1 µM: < 10%

## O=C(Nc1ccc(C(F)(F)F)cc1)c1cc(Cl)cnc1O
SARS-CoV-2 [1]
  inhibition at 1 µM: 50%

## C[C@H](N)C(=O)Oc1cc(F)c(Cl)cc1C(=O)Nc1ccc(OC(F)(F)F)cc1.Cl
[25]; ICR
  half-life: 2.92 h
[26]; ICR
  AUC(0-t) at 24 h: 6670 ng·h/mL
[27]; ICR
  AUC(0-inf): 6700 ng·h/mL
[28]; ICR
  MRT inf: 5.02 h
[33]
  Cmax: 3360 ng/mL

## O=C(Nc1ccc(C(F)(F)F)cc1)c1cc(Cl)cc([N+](=O)[O-])c1O
SARS-CoV-2 [1]
  inhibition at 1 µM: 50%

## O=C(Nc1ccc(C(F)(F)F)cc1)c1ccccc1O
SARS-CoV-2 [1]
  inhibition at 1 µM: < 10%
